According to ChEMBL document CHEMBL3600318, “Chemical synthesis of tetracyclic terpenes and evaluation of antagonistic activity on endothelin-A receptors and voltage-gated calcium channels” (Bioorg Med Chem, 2015):
Calls of active or inactive are those of the source. The calls are words filed in the database; no cut-off is given here.

Columns and labels:
[1] = (§1) Antagonist activity at endothelin A receptor in Mongolian gerbil spiral modiolar artery assessed as inhibition of ET-1-induced vasoconstriction at 0.1 to 1 uM […] followed by compound washout and again ET-1 addition by video microscopic analysis; type: tissue-based, Meriones unguiculatus
Meriones unguiculatus = organism: Meriones unguiculatus; test: as §1; type: tissue-based
[2] = target: Voltage-dependent T-type calcium channel subunit alpha-1H (Mus musculus) (UniProt O88427); test: Inhibition of Cav3.2 T-type channel in C57/BC6 mouse DRG neurons assessed as inhibition of low-voltage activated Ca2+ currents by patch clamp method
Chain of Voltage-dependent T-type calcium channel subunit alpha-1H (Mus musculus) (O88427 whole entry): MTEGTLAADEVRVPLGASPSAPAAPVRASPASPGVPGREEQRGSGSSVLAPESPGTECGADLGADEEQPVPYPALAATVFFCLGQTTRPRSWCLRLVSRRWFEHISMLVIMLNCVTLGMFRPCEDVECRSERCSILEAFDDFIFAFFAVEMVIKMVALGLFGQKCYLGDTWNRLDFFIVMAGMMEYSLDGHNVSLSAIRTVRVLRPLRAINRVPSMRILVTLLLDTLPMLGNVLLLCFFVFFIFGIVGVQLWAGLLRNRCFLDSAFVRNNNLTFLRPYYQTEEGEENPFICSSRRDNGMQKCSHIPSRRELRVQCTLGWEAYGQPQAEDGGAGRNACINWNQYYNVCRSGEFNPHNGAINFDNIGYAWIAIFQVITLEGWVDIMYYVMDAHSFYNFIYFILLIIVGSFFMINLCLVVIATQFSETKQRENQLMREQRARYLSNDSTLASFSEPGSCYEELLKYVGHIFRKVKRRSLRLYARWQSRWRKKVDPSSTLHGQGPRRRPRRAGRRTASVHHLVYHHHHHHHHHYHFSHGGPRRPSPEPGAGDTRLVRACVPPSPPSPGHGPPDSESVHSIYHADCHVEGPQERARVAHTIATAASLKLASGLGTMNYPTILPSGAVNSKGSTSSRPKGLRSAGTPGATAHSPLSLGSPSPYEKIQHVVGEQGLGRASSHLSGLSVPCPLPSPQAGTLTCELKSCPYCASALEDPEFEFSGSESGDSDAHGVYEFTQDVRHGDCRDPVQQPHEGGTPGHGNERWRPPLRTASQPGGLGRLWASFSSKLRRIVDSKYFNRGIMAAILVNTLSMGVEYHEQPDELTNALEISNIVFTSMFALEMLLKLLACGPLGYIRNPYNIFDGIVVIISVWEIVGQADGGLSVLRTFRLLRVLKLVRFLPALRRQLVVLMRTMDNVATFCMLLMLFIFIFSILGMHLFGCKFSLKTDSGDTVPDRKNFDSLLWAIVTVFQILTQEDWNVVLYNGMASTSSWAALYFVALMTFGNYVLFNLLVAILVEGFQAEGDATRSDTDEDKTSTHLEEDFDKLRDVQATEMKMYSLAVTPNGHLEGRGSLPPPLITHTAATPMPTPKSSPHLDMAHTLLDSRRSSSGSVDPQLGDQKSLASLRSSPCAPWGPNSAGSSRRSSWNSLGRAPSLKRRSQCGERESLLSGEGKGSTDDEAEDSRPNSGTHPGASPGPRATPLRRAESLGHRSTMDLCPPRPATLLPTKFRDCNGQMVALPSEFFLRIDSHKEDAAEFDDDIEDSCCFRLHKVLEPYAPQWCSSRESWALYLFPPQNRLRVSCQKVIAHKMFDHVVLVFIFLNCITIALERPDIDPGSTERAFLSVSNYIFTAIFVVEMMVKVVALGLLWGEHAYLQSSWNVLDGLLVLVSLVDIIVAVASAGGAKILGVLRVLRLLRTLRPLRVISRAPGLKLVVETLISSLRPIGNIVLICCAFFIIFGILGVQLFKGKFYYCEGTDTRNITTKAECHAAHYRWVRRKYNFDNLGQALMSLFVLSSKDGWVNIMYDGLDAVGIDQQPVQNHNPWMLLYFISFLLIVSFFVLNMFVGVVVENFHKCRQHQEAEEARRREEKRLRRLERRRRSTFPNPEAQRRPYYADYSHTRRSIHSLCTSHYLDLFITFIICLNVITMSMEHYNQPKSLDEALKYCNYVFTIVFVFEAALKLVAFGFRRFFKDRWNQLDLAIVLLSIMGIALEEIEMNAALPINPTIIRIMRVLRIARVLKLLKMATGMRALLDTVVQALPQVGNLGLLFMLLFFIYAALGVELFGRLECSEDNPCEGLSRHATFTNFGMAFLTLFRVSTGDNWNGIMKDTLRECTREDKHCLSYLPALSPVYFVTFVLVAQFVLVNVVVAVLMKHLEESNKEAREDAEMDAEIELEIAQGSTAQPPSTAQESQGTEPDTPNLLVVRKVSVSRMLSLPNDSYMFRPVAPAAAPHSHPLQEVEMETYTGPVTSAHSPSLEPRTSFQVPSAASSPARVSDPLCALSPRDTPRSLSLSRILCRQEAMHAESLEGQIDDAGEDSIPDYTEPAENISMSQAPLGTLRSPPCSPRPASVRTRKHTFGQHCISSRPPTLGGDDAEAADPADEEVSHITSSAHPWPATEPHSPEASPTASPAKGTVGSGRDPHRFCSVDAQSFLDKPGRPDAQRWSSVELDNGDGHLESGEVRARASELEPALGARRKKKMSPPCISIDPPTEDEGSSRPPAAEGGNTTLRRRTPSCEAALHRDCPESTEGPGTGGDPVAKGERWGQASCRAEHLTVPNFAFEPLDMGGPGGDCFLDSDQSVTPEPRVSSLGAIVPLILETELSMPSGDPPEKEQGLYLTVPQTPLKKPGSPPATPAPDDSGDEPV
In short: (§2)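 Whole-cell voltage clamp at about 21 °C on large acutely dissociated DRG neurons from 1-2-month C57/BC6 mice, used within 2 days. Holding potential -90 mV, 100-ms steps in 10 mV increments every 2 s, giving low- and high-voltage-activated Ca2+ currents. Bath-applied compound 0.1–3 µM, vehicle 0.1% DMSO. IC50 from a logistic fit, mean ± SEM, n = 4 per point.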

Mus musculus [3] = organism: Mus musculus; test: Inhibition of L-type Ca2+ channel in C57/BC6 mouse DRG neurons assessed as inhibition of high-voltage activated Ca2+ currents by patch clamp method; in short: as §2
Mus musculus [4] = organism: Mus musculus; test: Inhibition of voltage-gated sodium channel in C57/BC6 mouse DRG neurons assessed as inhibition of voltage activated Na+ currents at 0.1 to 0.3 uM by patch clamp method
In short: (§3)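 Whole-cell voltage clamp at about 21 °C on acutely dissociated mouse DRG neurons. TTX-sensitive inward Na+ currents elicited by steps to 0 mV for 20 ms, outward K+ currents by steps to 70 mV for 300 ms, at 0.1 Hz; stable 30 min under control. Compound bath-applied, time course followed; vehicle 0.1% DMSO.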

Mus musculus [5] = organism: Mus musculus; test: Inhibition of voltage-gated potassium channel in C57/BC6 mouse DRG neurons assessed as inhibition of voltage activated […] currents at 0.1 to 0.3 uM by patch clamp method; in short: as §3
Mus musculus [6] = organism: Mus musculus; test: Inhibition of voltage-gated sodium channel in C57/BC6 mouse DRG neurons assessed as inhibition of voltage activated Na+ currents at 3 uM by patch clamp method; in short: as §3
Mus musculus [7] = organism: Mus musculus; test: Inhibition of voltage-gated potassium channel in C57/BC6 mouse DRG neurons assessed as inhibition of voltage activated […] currents at 3 uM by patch clamp method; in short: as §3
Endothelin-1 receptor [8] = target: T1, Endothelin-1 receptor (Rattus norvegicus, UniProt P26684); test: Antagonist activity at endothelin A receptor in rat A7r5 cells assessed as inhibition of ET-1-induced increase in cytosolic free Ca2+ level treated 1 min prior to ET-1 addition by fura-2 dye-based spectrofluorometric analysis; type: functional, cell-based
T1 sequence (P26684 whole entry): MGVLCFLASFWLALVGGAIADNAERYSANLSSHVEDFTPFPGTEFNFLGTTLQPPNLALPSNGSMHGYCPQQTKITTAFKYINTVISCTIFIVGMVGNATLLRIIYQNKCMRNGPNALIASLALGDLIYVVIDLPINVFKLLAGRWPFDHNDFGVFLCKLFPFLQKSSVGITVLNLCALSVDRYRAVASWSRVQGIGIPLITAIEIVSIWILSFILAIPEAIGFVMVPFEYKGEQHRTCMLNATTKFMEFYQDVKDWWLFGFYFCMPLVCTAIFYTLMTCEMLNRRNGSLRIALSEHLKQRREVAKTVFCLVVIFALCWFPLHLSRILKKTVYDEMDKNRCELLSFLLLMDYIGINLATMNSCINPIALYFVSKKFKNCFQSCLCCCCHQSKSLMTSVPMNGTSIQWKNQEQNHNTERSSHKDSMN

Endothelin-1 receptor [9] = target: T1, Endothelin-1 receptor; test: Antagonist activity at endothelin A receptor in Wistar rat thoracic aorta strips assessed as inhibition of ET1-induced vasoconstriction preincubated for 5 mins followed by ET1 addition

| SMILES | pA2 [1] | A2 (Meriones unguiculatus) [nM] | other results |
| --- | --- | --- | --- |
| CC1(C)C(=O)CC[C@]2(C)[C@H]3CCc4ccc(OCCO)cc4[C@]3(C)CC[C@@H]12 | 6.5 | – | – |
| CC1(C)C(=O)CC[C@]2(C)[C@H]3CC[C@@H]4CCC(=O)C=C4[C@]3(C)CC[C@@H]12 | 6.7 | – | – |
| CC1(C)[C@@H]2CC[C@]3(C)[C@H](CC[C@@H]4CC[C@@]5(O)C[C@]43C=N5)[C@@]2(C)CCC12OCCO2 | 6.5 | – | – |
| CC1(C)[C@@H]2CC[C@]3(C)[C@H](CC[C@@H]4CC=C(O[Si](C)(C)C(C)(C)C)C[C@]43C=N)[C@@]2(C)CCC12OCCO2 (single isomer, unassigned; (-)) | 7 | 93 | inhibition [2]: Dose-dependent effect; inhibition (Mus musculus [3]): Dose-dependent effect; inhibition (Mus musculus [4]): inactive; inhibition (Mus musculus [5]): inactive; inhibition (Mus musculus [6]): Active; inhibition (Mus musculus [7]): Active |
| CC1(C)CC[C@]2(C(=O)O)CC[C@]3(COC(=O)/C=C/c4ccc(O)c(O)c4)C(=CC[C@@H]4[C@@]5(C)CCC(=O)C(C)(C)[C@@H]5CC[C@]43C)[C@@H]2C1 | 7.1 | 85 | IC50 (Endothelin-1 receptor [8]): 11 nM; Ki (Endothelin-1 receptor [9]): 66 nM |
| CC1(C)C(=O)CC[C@]2(C)[C@H]3CC[C@@H]4CCC(=O)C[C@@]4(C#N)[C@]3(C)CC[C@@H]12 | 6.9 | 134 | – |
| CC1(C)C(=O)CC[C@]2(C)[C@H]3CCc4ccc(O)cc4[C@]3(C)CC[C@@H]12 | 6.7 | – | – |
